PubChem BioAssay
Active and inactive are the calls of the source.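 The calls were made as follows, unless noted: active = viability loss from added drug above about 55%, and viability with drug at most 40%, in both replicates (limit read from the data, passing the limit was not always enough); inconclusive = both conditions met in only one replicate; inactive = neither replicate meets both conditions.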

What was measured:
[1] = reduced viability of SK-BR-3 breast cancer cells – cell-based, 24 h, human, pilot screen (AID 572;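 active = viability at or below 10% of carrier control in both of two separate runs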;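 also: compound exposure lasted between 18 and 24 h rather than exactly 24 h; 100% = carrier-treated control wells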); details: SK-BR-3 viability, CellTiter-Glo luminescence, at 10 µM, stronger effect = lower value
[2] = HUVEC growth inhibition – cell-based, human, primary screen (AID 575;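 active = viability at or below 30% in both replicate assays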;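 also: 100% = median of untreated cell wells with 0.1% DMSO on each plate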); details: HUVEC proliferation, CellTiter-Glo luminescence, 72 h; at 10 µM; stronger effect = lower value
In short: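 Test system: HUVEC primary cells. Quantity: 1250 endothelial cells in each well. Dosing: single-point 10 µM, DMSO 0.1% final. Incubation: 72 h treatment at 37 °C. Measured by: CTG luminescence. Control set: DMSO cell controls and MePR drug controls. Plate: collagen-coated 384-well format.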

[3] = H69AR cell proliferation blockers – human, duplicate replicates, primary screen (AID 580;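 active = viability at or under a set limit in both replicates, limit being median viability minus 3 SD, cut at about 48% in these data, passing the limit was not always enough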;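 also: 100% = mean luminescence of untreated wells and 0% = no signal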); details: H69AR lung tumor cells viability, ATP luminescence, 72 h; at 10 µM; stronger effect = lower value
[4] = MRP1 drug-resistance reversers in H69AR cells – cell-based, doxorubicin co-treatment, pilot screen (AID 601); details: CellTiter-Glo, 72 h, at 10 µM; for differential viability (reversal): stronger effect = higher value
[5] = yeast transport mutant growth inhibition pilot in 384-well plates, post-Golgi transport modulator project (AID 636; in the data active = inhibition above about 31%); details: absorbance 615 nm, about 18 h, stronger effect = higher value
[6] = growth suppression of yeast trafficking mutant, preliminary HTS, modulators of trafficking downstream of Golgi apparatus project, 1536-format plate, OD 615 nm (AID 637; in the data active = inhibition above about 30%); details: yeast transport mutant growth, absorbance 615 nm, 18 h; stronger effect = higher value
[7] = H69AR cells + 2 uM doxorubicin, measured here: viability with 2 uM doxorubicin, stronger effect = lower value
[8] = H69AR cells, compound alone cytotoxicity

Row | SMILES | viability [1] | viability [2] | viability [3] | differential viability (reversal) ([4]; H69AR cells + 2 uM doxorubicin) | viability [4, 7] [%] | viability [4, 8] [%] | inhibition [5] | inhibition [6]
1 | CN(Cc1ccc(-n2cccn2)cc1)C(=O)c1cnn2c1NC(c1ccco1)CC2C(F)(F)F (centres undefined) | 74% (inactive) | 82.3% (inactive) | 78.4% (inactive) | -7.45% (inactive) | 85.8 | 78.4 | 2.88% (inactive) | -0.36% (inactive)
2 | Cc1ccc(N(CC(O)CN2CCCC2)S(=O)(=O)c2ccc(C)cc2)cc1 (centres undefined) | 132% (inactive) | 103% (inactive) | 86.9% (inactive) | -1.29% (inactive) | 88.2 | 86.9 | -5.21% (inactive) | -1.94% (inactive)
3 | COCCCNC(=O)CCn1c(=O)c2ccccc2n(CC(=O)Nc2ccc(C)cc2C)c1=O | 101% (inactive) | 106% (inactive) | 87.1% (inactive) | 7.22% (inactive) | 79.9 | 87.1 | 1.3% (inactive) | -5.41% (inactive)
4 | O=S(=O)(NCc1ccccn1)c1ccc2c(c1)OCCO2 | 115% (inactive) | 114% (inactive) | 109% (inactive) | 0.755% (inactive) | 108 | 109 | -0.81% (inactive) | 0.18% (inactive)
5 | CC(=O)c1c(C)nn(C(C)CC(=O)O)c1C (centres undefined) | 113% (inactive) | 97.8% (inactive) | 97.5% (inactive) | 8.11% (inactive) | 89.3 | 97.5 | -1.95% (inactive) | -4.75% (inactive)
6 | COc1ccc(OC)c(Nc2nc(-c3sc(N)nc3C)cs2)c1 | 97% (inactive) | 55.3% (inactive) | 78% (inactive) | 2.88% (inactive) | 75.1 | 78 | -6.49% (inactive) | -0.91% (inactive)
7 | COc1ccccc1OCCCn1c(=O)oc2ccccc21 | 154% (inactive) | 90.1% (inactive) | 98.2% (inactive) | 11.9% (inactive) | 86.3 | 98.2 | -1.56% (inactive) | 2.79% (inactive)
8 | Cc1cc(C)nc(N2CCC(C(=O)Nc3ccc(Oc4ccccc4)cc3)CC2)n1 | 67% (inactive) | 105% (inactive) | 88.9% (inactive) | 0.65% (inactive) | 88.2 | 88.9 | -8.36% (inactive) | 1.09% (inactive)
9 | CSC1=C(C#N)C(C)CC(=O)N1 (centres undefined) | 91% (inactive) | 107% (inactive) | 115% (inactive) | 9.97% (inactive) | 105 | 115 | -7.81% (inactive) | 2.18% (inactive)
10 | CC(C)(C#N)Nn1cnnc1 | 135% (inactive) | 104% (inactive) | 85.9% (inactive) | -4.76% (inactive) | 90.7 | 85.9 | -4.73% (inactive) | 4.18% (inactive)
11 | c1ccc(-c2nc3ccccc3nc2-c2ccccn2)nc1 | 89% (inactive) | 107% (inactive) | 89.5% (inactive) | -9.55% (inactive) | 99.1 | 89.5 | -1.17% (inactive) | 0.98% (inactive)
12 | CC(CC(=O)NCc1ccccc1)C1CCCO1 (centres undefined) | 130% (inactive) | 102% (inactive) | 93.4% (inactive) | 2.22% (inactive) | 91.2 | 93.4 | -2.21% (inactive) | 4.75% (inactive)
13 | CC(=O)N1CCc2cc(S(=O)(=O)NCCC(=O)Nc3cc(C)cc(C)c3)ccc21 | 95% (inactive) | 104% (inactive) | 95.6% (inactive) | 0.35% (inactive) | 95.3 | 95.6 | -4.93% (inactive) | -4% (inactive)
14 | CCOCC(=O)Nc1c(C(=O)Nc2ccc(OC)cc2OC)oc2ccccc12 | 65.5% (inactive) | 50.9% (inactive) | 48% (active) | -0.305% (inactive) | 48.3 | 48 | -6.62% (inactive) | -3.77% (inactive)
15 | Cc1[nH]nc2c1C(CCc1ccccc1)C(C#N)=C(N)O2 (centres undefined) | 104% (inactive) | 94.2% (inactive) | 90.2% (inactive) | -2.73% (inactive) | 92.9 | 90.2 | 4.11% (inactive) | 15.8% (inactive)
16 | N=c1nc(N2CCCCC2)cc(N)n1O | 96% (inactive) | 89.3% (inactive) | 99.8% (inactive) | 7.85% (inactive) | 92 | 99.8 | -1.17% (inactive) | -1.83% (inactive)
17 | CC(=O)Nc1ccccc1O | 111% (inactive) | 102% (inactive) | 96.1% (inactive) | 0.37% (inactive) | 95.7 | 96.1 | -0.13% (inactive) | 4.5% (inactive)
18 | CC(C)Sc1nc(N2CCCC2)c2c(c1C#N)CC(C)(C)OC2 | 90% (inactive) | 71.2% (inactive) | 80.2% (inactive) | 42.7% (inactive) | 37.5 | 80.2 | -2.88% (inactive) | -4.84% (inactive)
19 | O=C(Nc1ccccn1)N1CCOCC1 | 123% (inactive) | 110% (inactive) | 95.5% (inactive) | 6.42% (inactive) | 89.1 | 95.5 | -7.3% (inactive) | -5.45% (inactive)
20 | COCCc1ccc(OCC(O)CNC(C)C)cc1 (centres undefined) | 117% (inactive) | 70.4% (inactive) | 98.3% (inactive) | -7.28% (inactive) | 106 | 98.3 | -2.86% (inactive) | 1.33% (inactive)
21 | COc1ccc(N=C2C(=O)Nc3ccccc32)cc1 | 103% (inactive) | 66.7% (inactive) | 75.4% (inactive) | -4.16% (inactive) | 79.5 | 75.4 | -0.4% (inactive) | -1.45% (inactive)
22 | O=c1c2ccccc2[nH]c(=S)n1CCN1CCC(=C(c2ccc(F)cc2)c2ccc(F)cc2)CC1 | 113% (inactive) | 18.2% (active) | 78.8% (inactive) | -4.72% (inactive) | 83.6 | 78.8 | 83% (active) | 71% (active)
23 | CCOC(=O)N1CCC(NC(=O)Cn2cc3c(n2)CCC(C)C3)CC1 (centres undefined) | 128% (inactive) | 93% (inactive) | 98.7% (inactive) | 3% (inactive) | 95.7 | 98.7 | -1.64% (inactive) | 18.7% (inactive)
